Reference: ChEMBL document CHEMBL4382240, “Discovery of novel 2,5-dihydroxyterephthalamide derivatives as multifunctional agents for the treatment of Alzheimer's disease” (Bioorg Med Chem, 2018)
Calls of active or inactive are those of the source. The rule behind the calls is not given here.

Columns and labels:
Acetylcholinesterase [1] = biological target: T1, Acetylcholinesterase (Rattus norvegicus, UniProt P37136); experiment: Inhibition of rat AChE
T1 sequence (P37136 whole entry): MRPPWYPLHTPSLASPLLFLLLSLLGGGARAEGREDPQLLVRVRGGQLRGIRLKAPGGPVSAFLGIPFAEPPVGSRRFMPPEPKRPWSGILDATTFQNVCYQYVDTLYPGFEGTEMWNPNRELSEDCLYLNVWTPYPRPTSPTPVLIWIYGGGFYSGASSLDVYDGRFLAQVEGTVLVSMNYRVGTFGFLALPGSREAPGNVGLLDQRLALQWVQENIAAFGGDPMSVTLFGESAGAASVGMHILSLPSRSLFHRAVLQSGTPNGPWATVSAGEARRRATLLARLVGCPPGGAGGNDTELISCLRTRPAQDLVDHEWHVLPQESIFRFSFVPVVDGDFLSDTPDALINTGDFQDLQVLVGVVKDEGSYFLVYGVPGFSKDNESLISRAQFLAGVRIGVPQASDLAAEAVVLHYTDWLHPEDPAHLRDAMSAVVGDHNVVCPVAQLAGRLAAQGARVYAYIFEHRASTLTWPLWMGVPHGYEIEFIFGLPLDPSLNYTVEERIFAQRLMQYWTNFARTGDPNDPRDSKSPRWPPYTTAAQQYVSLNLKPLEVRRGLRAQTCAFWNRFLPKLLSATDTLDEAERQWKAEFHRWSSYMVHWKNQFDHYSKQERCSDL
Summary of the method: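 Ellman assay using 5% rat cortex homogenate, preincubated 5 min with iso-OMPA (4.0 mmol/L) to block BuChE. Acetylthiocholine iodide (1 mmol/L) with inhibitor dilutions in phosphate buffer ([…], pH 7.40), incubated 15 min at 37 °C. Stopped with 0.2% DTNB, absorbance read at 405 nm. IC50 as mean of three independent experiments, each in triplicate.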

[2] = Antioxidant activity assessed as trolox equivalent of APPH-induced radical scavenging activity at 5 uM preincubated for 15 mins followed by AAPH addition measured every minute for 90 mins by ORAC fluorescein assay; assay type: functional
Summary of the method: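 ORAC-FL in 75 mM phosphate buffer, pH 7.4. Fluorescein (150 nM final) and sample (tested at 1–10 µM) incubated 15 min at 37 °C. AAPH (12 mM final) then added, and fluorescence (ex 485/em 535 nm) read every minute for 90 min. Trolox standard 1–8 µM; result expressed as µM Trolox equivalent per µM compound. Duplicate wells; three independent experiments.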

Acetylcholinesterase [3] = biological target: Acetylcholinesterase (Homo sapiens, UniProt P22303); experiment: Inhibition of acetylcholinesterase (unknown origin)
Chain of Acetylcholinesterase (Homo sapiens, UniProt P22303) (P22303 whole entry): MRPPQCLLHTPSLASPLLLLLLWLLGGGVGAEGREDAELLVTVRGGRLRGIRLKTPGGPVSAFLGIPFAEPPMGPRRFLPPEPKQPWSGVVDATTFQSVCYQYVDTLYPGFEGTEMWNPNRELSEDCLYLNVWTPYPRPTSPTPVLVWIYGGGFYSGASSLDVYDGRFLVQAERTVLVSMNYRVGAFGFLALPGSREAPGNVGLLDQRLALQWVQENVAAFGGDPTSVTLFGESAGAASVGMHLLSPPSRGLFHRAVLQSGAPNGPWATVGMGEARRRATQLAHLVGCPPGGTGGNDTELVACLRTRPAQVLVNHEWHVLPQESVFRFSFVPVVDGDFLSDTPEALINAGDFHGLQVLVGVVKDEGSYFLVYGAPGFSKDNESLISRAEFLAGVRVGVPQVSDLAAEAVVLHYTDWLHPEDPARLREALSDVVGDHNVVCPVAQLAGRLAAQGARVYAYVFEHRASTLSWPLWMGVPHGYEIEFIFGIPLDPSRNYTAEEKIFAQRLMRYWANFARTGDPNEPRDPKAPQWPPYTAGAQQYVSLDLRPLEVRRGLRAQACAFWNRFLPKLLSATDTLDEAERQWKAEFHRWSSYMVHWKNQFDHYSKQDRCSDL

[4] = Anti-inflammatory activity in […] cells assessed as inhibition of LPS-stimulated NO release at 10 uM preincubated for 30 mins followed by LPS stimulation and measured after 24 hrs by Griess reagent based assay relative to control; assay type: functional; conditions: BV-2
Summary of the method: (§1)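 BV-2 cells cultured 24 h in DMEM (10% FBS, glutamine, pyruvate, pen/strep) at 37 °C, 5% CO2. Compound (DMSO stock diluted in PBS) added 30 min before LPS (1.0 µg/mL), then 24 h. Nitrite in supernatant measured by Griess reagent for 10 min at room temperature, A540, against a NaNO2 standard curve. Triplicate wells; mean ± SD of three independent experiments.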

[5] = Effect on TNFalpha release in […] cells up to 10 uM after 24 hrs by ELISA; assay type: ADME, cell-based
Summary of the method: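 BV-2 cells exposed to compound up to 10 µM with no added LPS. TNF-α in the medium measured by ELISA. Mean ± SD of three independent experiments.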

Acetylcholinesterase [6] = biological target: Acetylcholinesterase (Electrophorus electricus, UniProt O42275); experiment: Inhibition of electric eel AChE using acetylthiocholine iodide as substrate after 15 mins by Ellman's method
Chain of Acetylcholinesterase (Electrophorus electricus, UniProt O42275) (O42275 whole entry): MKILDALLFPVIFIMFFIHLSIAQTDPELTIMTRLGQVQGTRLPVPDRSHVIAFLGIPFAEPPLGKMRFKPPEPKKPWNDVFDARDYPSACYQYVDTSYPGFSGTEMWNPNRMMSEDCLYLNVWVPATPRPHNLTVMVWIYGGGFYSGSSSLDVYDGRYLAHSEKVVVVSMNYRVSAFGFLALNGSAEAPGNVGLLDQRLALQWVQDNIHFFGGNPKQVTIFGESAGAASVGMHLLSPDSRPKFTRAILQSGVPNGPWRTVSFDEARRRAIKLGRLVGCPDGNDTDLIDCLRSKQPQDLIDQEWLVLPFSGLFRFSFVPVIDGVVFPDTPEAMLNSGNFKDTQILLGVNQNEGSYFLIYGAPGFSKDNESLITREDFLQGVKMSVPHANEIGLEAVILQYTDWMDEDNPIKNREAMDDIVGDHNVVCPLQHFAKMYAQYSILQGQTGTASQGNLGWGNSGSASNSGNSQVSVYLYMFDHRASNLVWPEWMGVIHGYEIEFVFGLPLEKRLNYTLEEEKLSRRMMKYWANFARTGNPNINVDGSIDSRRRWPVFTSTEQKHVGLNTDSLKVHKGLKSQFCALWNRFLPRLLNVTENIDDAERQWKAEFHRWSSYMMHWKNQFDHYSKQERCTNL

[7] = Disaggregation of Cu2+ induced preformed fibrils of human amyloid beta (1 to 42) at 25 uM after 24 hrs by Thioflavin T based fluorometric assay relative to control
Summary of the method: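 Aβ1-42 (25 µM) with Cu2+ (25 µM) in HEPES buffer pre-aggregated 24 h at 37 °C. Compound (25 µM) then added for a further 24 h at 37 °C. Fibril content measured by ThT fluorescence (glycine-NaOH, pH 8.5). Triplicate; three independent experiments.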

[8] = Anti-inflammatory activity in […] cells assessed as inhibition of LPS-stimulated TNFalpha release at 10 uM preincubated for 30 mins followed by LPS stimulation and measured after 24 hrs by ELISA relative to control; assay type: functional; conditions: BV-2
Summary of the method: (§2)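 Confluent BV-2 cells in DMEM preincubated 30 min with compound, tested over 0.5–10 µM, then stimulated with LPS (1.0 µg/mL) for 24 h. Released TNF-α measured by ELISA following kit instructions. Triplicate wells; mean ± SD of three independent experiments.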

[9] = biological target: T2, Amyloid-beta precursor protein (Homo sapiens, UniProt P05067); experiment: Inhibition of human amyloid beta (1 to 42) self-induced aggregation at 25 uM after 24 hrs by Thioflavin T based fluorometric assay relative to control
T2 sequence (P05067 whole entry): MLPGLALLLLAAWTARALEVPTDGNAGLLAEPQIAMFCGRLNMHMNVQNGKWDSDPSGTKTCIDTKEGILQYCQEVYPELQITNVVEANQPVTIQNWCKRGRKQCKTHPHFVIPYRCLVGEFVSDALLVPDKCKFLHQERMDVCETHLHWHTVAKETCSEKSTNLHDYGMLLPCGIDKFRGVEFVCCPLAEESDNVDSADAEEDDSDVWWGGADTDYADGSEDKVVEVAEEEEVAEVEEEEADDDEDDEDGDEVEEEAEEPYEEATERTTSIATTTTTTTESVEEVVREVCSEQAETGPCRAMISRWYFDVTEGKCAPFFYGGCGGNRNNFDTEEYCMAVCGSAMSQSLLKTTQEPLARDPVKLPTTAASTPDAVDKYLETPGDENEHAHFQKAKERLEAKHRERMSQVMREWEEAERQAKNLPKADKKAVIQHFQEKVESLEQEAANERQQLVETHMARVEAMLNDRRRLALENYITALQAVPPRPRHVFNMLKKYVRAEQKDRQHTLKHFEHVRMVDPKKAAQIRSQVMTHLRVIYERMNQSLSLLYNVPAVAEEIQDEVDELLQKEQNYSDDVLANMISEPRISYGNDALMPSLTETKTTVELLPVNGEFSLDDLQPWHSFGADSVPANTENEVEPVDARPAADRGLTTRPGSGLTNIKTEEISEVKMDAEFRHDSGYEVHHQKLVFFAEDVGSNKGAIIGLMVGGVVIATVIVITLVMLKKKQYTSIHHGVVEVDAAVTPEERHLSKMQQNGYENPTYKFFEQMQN
Summary of the method: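 Aβ1-42 (25 µM final) incubated with compound (25 µM final) in 50 mM phosphate buffer, pH 7.4, for 24 h at 37 °C under a sealing film. ThT (5 µM) in 50 mM glycine-NaOH, pH 8.5, then added and fluorescence measured. Triplicate; mean ± SD of three independent experiments.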

Butyrylcholinesterase = Butyrylcholinesterase (Rattus norvegicus, UniProt Q9JKC1); experiment: Inhibition of rat serum BuChE using butyrylthiocholine iodide as substrate after 15 mins by Ellman's method; assay type: ADME
Chain of Butyrylcholinesterase (Q9JKC1 whole entry): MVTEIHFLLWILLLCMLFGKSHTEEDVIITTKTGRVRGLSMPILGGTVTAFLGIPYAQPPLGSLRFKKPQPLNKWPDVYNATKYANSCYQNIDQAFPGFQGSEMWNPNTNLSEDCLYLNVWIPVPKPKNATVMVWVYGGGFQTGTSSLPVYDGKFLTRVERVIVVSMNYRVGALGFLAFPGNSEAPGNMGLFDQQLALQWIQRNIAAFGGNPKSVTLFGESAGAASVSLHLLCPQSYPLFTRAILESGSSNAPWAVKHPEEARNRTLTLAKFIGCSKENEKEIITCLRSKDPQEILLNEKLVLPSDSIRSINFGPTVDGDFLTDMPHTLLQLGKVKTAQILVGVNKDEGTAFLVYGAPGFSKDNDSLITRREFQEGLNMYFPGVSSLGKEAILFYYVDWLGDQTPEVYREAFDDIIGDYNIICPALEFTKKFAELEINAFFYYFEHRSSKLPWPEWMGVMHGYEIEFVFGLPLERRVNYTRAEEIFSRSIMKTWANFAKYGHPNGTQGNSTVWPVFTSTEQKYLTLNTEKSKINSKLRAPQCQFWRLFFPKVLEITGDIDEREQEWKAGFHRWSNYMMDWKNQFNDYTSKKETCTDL

[10] = Anti-inflammatory activity in […] cells assessed as inhibition of LPS-stimulated NO release at 2.5 uM preincubated for 30 mins followed by LPS stimulation and measured after 24 hrs by Griess reagent based assay relative to control; assay type: functional; conditions: BV-2; summary of the method: as §1
[11] = biological target: T2, Amyloid-beta precursor protein; experiment: Inhibition of human amyloid beta (1 to 42) self-induced aggregation after 24 hrs by Thioflavin T based fluorometric assay
Summary of the method: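 Self-induced Aβ1-42 aggregation (25 µM peptide) in phosphate buffer, pH 7.4, for 24 h at 37 °C with varying compound concentrations. Aggregation read by ThT fluorescence (5 µM ThT, glycine-NaOH pH 8.5).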

[12] = Effect on NO release in […] cells up to 10 uM after 24 hrs by Griess reagent based assay; assay type: ADME, cell-based
Summary of the method: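 BV-2 cells in DMEM treated with compound alone, without LPS, up to 10 µM. Nitrite in culture supernatant measured by Griess reagent (A540) against a NaNO2 standard curve. Mean ± SD of three independent experiments.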

[13] = biological target: T2, Amyloid-beta precursor protein; experiment: Disaggregation of self-induced preformed fibrils of human amyloid beta (1 to 42) at 25 uM after 24 hrs by Thioflavin T based fluorometric assay relative to control
Summary of the method: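 Aβ1-42 diluted in HEPES buffer (20 mM, pH 6.6, 150 mM NaCl) and pre-aggregated 24 h at 37 °C. Compound (25 µM) then added for another 24 h at 37 °C on a sealed plate. Remaining fibrils read by ThT fluorescence in glycine-NaOH, pH 8.5. Triplicate; three independent experiments.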

[14] = Inhibition of Cu2+ induced human amyloid beta (1 to 42) aggregation at 25 uM after 24 hrs by Thioflavin T based fluorometric assay relative to control
Summary of the method: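 Aβ1-42 (25 µM) and Cu2+ (25 µM) in HEPES buffer (20 mM, pH 6.6, 150 mM NaCl), with or without compound (25 µM final), incubated 24 h at 37 °C. ThT (5 µM) in glycine-NaOH, pH 8.5, added and fluorescence read. Triplicate; three independent experiments.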

Homo sapiens [15] = organism: Homo sapiens; experiment: Anti-inflammatory activity in […] cells assessed as inhibition of LPS-stimulated NO release preincubated for 30 mins followed by LPS stimulation and measured after 24 hrs by Griess reagent based assay; assay type: functional, cell-based
Homo sapiens [16] = organism: Homo sapiens; experiment: Anti-inflammatory activity in […] cells assessed as inhibition of LPS-stimulated TNFalpha release at 0.5 uM preincubated for 30 mins followed by LPS stimulation and measured after 24 hrs by ELISA; assay type: functional, cell-based; summary of the method: as §2
[17] = Anti-inflammatory activity in […] cells assessed as inhibition of LPS-stimulated TNFalpha release at 2.5 uM preincubated for 30 mins followed by LPS stimulation and measured after 24 hrs by ELISA relative to control; assay type: functional; conditions: BV-2; summary of the method: as §2
[18] = Cytotoxicity against […] cells assessed as decrease in cell viability up to 10 uM preincubated for 30 mins followed by LPS stimulation and measured after 24 hrs by MTT assay; assay type: cell-based
Summary of the method: (§3)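 BV-2 cells grown 24 h, then treated with compound (0.5, 2.5, 10.0 µM) for 30 min, with or without LPS (1.0 µg/mL), for a further 24 h. MTT (5 mg/mL) added for 4 h, formazan dissolved in DMSO, A490 read. Viability given as percent of untreated cells. Triplicate wells; three independent experiments.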

Homo sapiens [19] = organism: Homo sapiens; experiment: Anti-inflammatory activity in […] cells assessed as inhibition of LPS-stimulated TNFalpha release preincubated for 30 mins followed by LPS stimulation and measured after 24 hrs by ELISA; assay type: functional, cell-based; summary of the method: as §2
[20] = Cytotoxicity against […] cells assessed as decrease in cell viability up to 10 uM measured after 24 hrs by MTT assay; assay type: cell-based; summary of the method: as §3
Acetylcholinesterase [21] = biological target: T1, Acetylcholinesterase; experiment: Inhibition of rat cortex AChE using acetylthiocholine iodide as substrate after 15 mins by Ellman's method
[22] = Effective permeability of the compound in PBS/EtOH at 100 ug/ml after 18 hrs by PAMPA; assay type: ADME; conditions: read-out: Peff

Row | Compound | Activity [2] [equiv] | inhibition at 10 µM [4] [%] | Activity [5] | IC50 (Acetylcholinesterase [6]) [µM] | Activity [7] [%] | inhibition at 10 µM [8] [%] | inhibition [9] [%] | IC50 (Butyrylcholinesterase) [µM] | inhibition at 2.5 µM [10] [%] | IC50 [11] [µM] | Activity [12] | Activity [13] [%] | inhibition [14] [%] | inhibition (Homo sapiens [15]) | inhibition (Homo sapiens [16]) | inhibition at 2.5 µM [17] [%] | Activity [18] | inhibition (Homo sapiens [19]) | Activity [20] | IC50 (Acetylcholinesterase [21]) [µM] | further results
1 | CCN(CCCCCCNC1=CC(=O)C(NCCCCCCN(CC)Cc2ccccc2OC)=CC1=O)Cc1ccccc1OC [MEMOQUIN] | 0.77 |  |  |  |  |  |  |  |  |  |  |  |  |  |  |  |  |  |  |  | IC50 (Acetylcholinesterase [1]): 0.00155 µM
2 | O=C(O)c1ccccc1O [SALICYLIC ACID] |  |  |  |  |  |  |  |  |  |  |  |  |  |  |  |  |  |  |  |  | IC50 (Acetylcholinesterase [3]): 346 µM
3 | COc1ccccc1CN(C)CCCCNC(=O)c1cc(O)c(C(=O)NCCCCN(C)Cc2ccccc2OC)cc1O | 0.64 | 57.5 | Non-Toxic | 5.87 | 76.3 | 59.4 | 98.6 | 19.2 | 36.7 | 3.45 | Non-Toxic | 80.3 | 65.4 | Dose-dependent effect | inactive | 32.9 | Non-Toxic | Dose-dependent effect | Non-Toxic | 7.37 | 
4 | CCN(CCCCCCNC(=O)c1cc(O)c(C(=O)NCCCCCCN(CC)Cc2ccccc2OC)cc1O)Cc1ccccc1OC | 1.43 | 63.3 | Non-Toxic | 6.75 | 85.3 | 50.6 | 99.6 | > 100 | 33.3 | 3.31 | Non-Toxic | 83.8 | 89.9 | Dose-dependent effect | inactive | 20.6 | Non-Toxic | Dose-dependent effect | Non-Toxic | 1.68 | Papp at 18 h, 100 ug/ml [22]: 5.54 ×10⁻⁶ cm/s
5 | CCN(CCCNC(=O)c1cc(O)c(C(=O)NCCCN(CC)Cc2ccccc2OC)cc1O)Cc1ccccc1OC | 1.1 | 50.8 | Non-Toxic | 11.4 | 73.1 | 41.1 | 98.2 | > 100 | 35 | 2.41 | Non-Toxic | 77.3 | 88.8 | Dose-dependent effect | inactive | 28.2 | Non-Toxic | Dose-dependent effect | Non-Toxic | 0.67 | Papp at 18 h, 100 ug/ml [22]: 4.23 ×10⁻⁶ cm/s
